From ChEMBL document CHEMBL3734652, “Pyrrolo[3,4-c]pyridine-1,3(2H)-diones: A Novel Antimycobacterial Class Targeting Mycobacterial Respiration” (J Med Chem, 2015)
Converted amounts (≈) assume the structure as drawn.

Key:
[1] = Metabolic stability in human liver microsomes assessed as residual compound at 0.1 uM after 30 mins by LC-MS/MS method in presence or absence of NADPH; type: ADME; conditions: read-out: Stability
[2] = tested on: Mycobacterium tuberculosis; assay: Antimicrobial activity against Mycobacterium tuberculosis H37RvMA under GAST/Fe medium assessed as growth inhibition after 14 days by alamar blue assay; type: functional; conditions: 336 h
Outline: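 Broth microdilution in GAST/Fe medium against fully virulent Mtb H37RvMa or its derived strains (cytochrome bd oxidase deletion ΔcydKO; qcrB Ala317Thr point mutant). Plates were incubated 14 days, growth was read by Alamar Blue, and MIC90 was taken as the potency value.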

[3] = Metabolic stability in mouse liver microsomes assessed as residual compound at 0.1 uM after 30 mins by LC-MS/MS method in presence or absence of NADPH; type: ADME; conditions: read-out: Stability
[4] = Metabolic stability in rat liver microsomes assessed as residual compound at 0.1 uM after 30 mins by LC-MS/MS method in presence or absence of NADPH; type: ADME; conditions: read-out: Stability
[5] = Kinetic solubility in FaSSIF at pH 6.5 after 2 hours at 25 degC by shake flask method; type: physicochemical; conditions: read-out: Kinetic_solubility
Plasma = assay: Drug metabolism in C57/BL6 mouse plasma treated with 7-Amino-2-benzyl-4-methyl-6-(3-methyl-1,2,4-oxadiazol-5-yl)-1H-pyrrolo[3,4-c]pyridine-1,3(2H)-dione by LC-MS analysis; type: ADME, cell-free
Liver = assay: Drug level in BALB/c mouse liver microsomes treated with 7-Amino-2-benzyl-4-methyl-6-(3-methyl-1,2,4-oxadiazol-5-yl)-1H-pyrrolo[3,4-c]pyridine-1,3(2H)-dione at 10 uM after 1 hr by LC-MS analysis; type: ADME
Vero = assay: Cytotoxicity against African green monkey Vero cells assessed as cell viability by MTT assay; type: cell-based; conditions: Chlorocebus sabaeus
Outline: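 VERO kidney epithelial cells from African green monkey were exposed to compounds at concentrations up to 100 μM, and IC₅₀ was reported.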

SMILES: Cc1nc(C(=O)OC2CC2)c(N)c2c1C(=O)N(Cc1ccccc1)C2=O
- remaining at 0.5 h, 0.1 µM [1]: 61%
- MIC90 [2]: 1.25 µM (≈ 0.439 µg/mL)
- remaining at 0.5 h, 0.1 µM [3]: 36%
- remaining at 0.5 h, 0.1 µM [4]: 9.6%
- solubility kinetic at 2 h [5]: 202 µM (≈ 71 µg/mL)

SMILES: Cc1noc(-c2nc(C)c3c(c2N)C(=O)N(CC2CCNCC2)C3=O)n1
- MIC90 [2]: > 160 µM
- solubility kinetic at 2 h [5]: 160 µM (≈ 57 µg/mL)

SMILES: COc1ccc(CN2C(=O)c3c(C)nc(-c4nc(C)no4)c(N)c3C2=O)cc1
- MIC90 [2]: < 0.156 µM
- solubility kinetic at 2 h [5]: < 5 µM

SMILES: Cc1nc(C(=O)NC#N)c(N)c2c1C(=O)N(Cc1ccccc1)C2=O
- remaining at 0.5 h, 0.1 µM [1]: 99%
- Drug metabolism (Plasma): metabolite_detected
- MIC90 [2]: > 160 µM
- remaining at 0.5 h, 0.1 µM [3]: 95%
- remaining at 0.5 h, 0.1 µM [4]: 92%
- Drug metabolism (Liver): metabolite_detected
- solubility kinetic at 2 h [5]: 185 µM (≈ 62 µg/mL)

SMILES: Cc1noc(-c2nc(C)c3c(c2N)C(=O)N(Cc2ccc(S(C)(=O)=O)cc2)C3=O)n1
- MIC90 [2]: 0.31 µM (≈ 0.133 µg/mL)
- solubility kinetic at 2 h [5]: < 5 µM

SMILES: Cc1noc(-c2nc(C)c3c(c2N)C(=O)N(Cc2ccc(-c4ccncc4)cc2)C3=O)n1
- MIC90 [2]: 160 µM (≈ 68.2 µg/mL)
- solubility kinetic at 2 h [5]: < 5 µM

SMILES: Cc1nc(C(N)=O)c(N)c2c1C(=O)N(Cc1ccccc1)C2=O
- Drug metabolism (Plasma): metabolite_detected
- MIC90 [2]: > 160 µM
- Drug metabolism (Liver): metabolite_detected
- solubility kinetic at 2 h [5]: < 5 µM

SMILES: Cc1noc(-c2nc(C)c3c(c2N)C(=O)N(Cc2ccncc2)C3=O)n1
- MIC90 [2]: 20 µM (≈ 7.01 µg/mL)
- solubility kinetic at 2 h [5]: 26.4 µM (≈ 9.25 µg/mL)

SMILES: Cc1noc(-c2nc(C)c3c(c2N)C(=O)N(Cc2ccc(F)cc2)C3=O)n1
- MIC90 [2]: 0.31 µM (≈ 0.114 µg/mL)
- solubility kinetic at 2 h [5]: < 5 µM

SMILES: Cc1noc(-c2nc(C)c3c(c2N)C(=O)N(Cc2ccc(N4CCCC4=O)cc2)C3=O)n1
- MIC90 [2]: > 160 µM
- solubility kinetic at 2 h [5]: < 5 µM

SMILES: Cc1noc(-c2nc(C)c3c(c2N)C(=O)N(Cc2ccccc2C(F)(F)F)C3=O)n1
- MIC90 [2]: > 160 µM
- solubility kinetic at 2 h [5]: < 5 µM

SMILES: Cc1noc(-c2nc(C)c3c(c2N)C(=O)N(Cc2ccc(C(F)(F)F)cc2)C3=O)n1
- MIC90 [2]: 20 µM (≈ 8.35 µg/mL)
- solubility kinetic at 2 h [5]: < 5 µM

SMILES: Cc1noc(-c2nc(C)c3c(c2N)C(=O)N(Cc2ccc(OC(F)F)cc2)C3=O)n1
- MIC90 [2]: < 0.156 µM
- solubility kinetic at 2 h [5]: < 5 µM

SMILES: CCCOC(=O)c1nc(C)c2c(c1N)C(=O)N(Cc1ccccc1)C2=O
- remaining at 0.5 h, 0.1 µM [1]: 3.4%
- MIC90 [2]: < 0.156 µM
- remaining at 0.5 h, 0.1 µM [3]: 8.8%
- remaining at 0.5 h, 0.1 µM [4]: 3.3%
- solubility kinetic at 2 h [5]: < 5 µM

SMILES: Cc1noc(-c2nc(C)c3c(c2N)C(=O)N(Cc2ccc(Br)cc2)C3=O)n1
- MIC90 [2]: < 0.156 µM
- solubility kinetic at 2 h [5]: < 5 µM

SMILES: Cc1noc(-c2nc(C)c3c(c2N)C(=O)N(Cc2ccccc2F)C3=O)n1
- MIC90 [2]: 0.3 µM (≈ 0.11 µg/mL)
- solubility kinetic at 2 h [5]: < 5 µM

SMILES: CCOC(=O)c1ncc2c(c1N)C(=O)N(Cc1ccccc1)C2=O
- MIC90 [2]: 20 µM (≈ 6.51 µg/mL)

SMILES: COc1ccccc1CN1C(=O)c2c(C)nc(-c3nc(C)no3)c(N)c2C1=O
- MIC90 [2]: 0.31 µM (≈ 0.118 µg/mL)
- solubility kinetic at 2 h [5]: < 5 µM

SMILES: Cc1noc(-c2nc(C)c3c(c2N)C(=O)N(Cc2ccc(N(C)C)cc2)C3=O)n1
- MIC90 [2]: 20 µM (≈ 7.85 µg/mL)
- solubility kinetic at 2 h [5]: 7.4 µM (≈ 2.9 µg/mL)

SMILES: Cc1noc(-c2nc(C)c3c(c2N)C(=O)N(Cc2ccc(Cl)cn2)C3=O)n1
- MIC90 [2]: 2.5 µM (≈ 0.962 µg/mL)
- solubility kinetic at 2 h [5]: < 5 µM

SMILES: Cc1noc(-c2nc(C)c3c(c2N)C(=O)N(CC2CCOCC2)C3=O)n1
- MIC90 [2]: 20 µM (≈ 7.15 µg/mL)
- solubility kinetic at 2 h [5]: 5.7 µM (≈ 2.04 µg/mL)

SMILES: Cc1nc(C#N)c(N)c2c1C(=O)N(Cc1ccccc1)C2=O
- remaining at 0.5 h, 0.1 µM [1]: 98%
- MIC90 [2]: > 160 µM
- remaining at 0.5 h, 0.1 µM [3]: 99%
- remaining at 0.5 h, 0.1 µM [4]: 100%
- solubility kinetic at 2 h [5]: < 5 µM

SMILES: CNC(=O)c1nc(C)c2c(c1N)C(=O)N(Cc1ccccc1)C2=O
- MIC90 [2]: > 160 µM
- solubility kinetic at 2 h [5]: 41 µM (≈ 13.3 µg/mL)

SMILES: Cc1noc(-c2nc(C)c3c(c2N)C(=O)N(Cc2ccc(OC(F)(F)F)cc2)C3=O)n1
- MIC90 [2]: 0.62 µM (≈ 0.269 µg/mL)
- solubility kinetic at 2 h [5]: < 5 µM

SMILES: Cc1noc(-c2nc(C)c3c(c2N)C(=O)N(Cc2ccccc2Cl)C3=O)n1
- MIC90 [2]: 1.25 µM (≈ 0.48 µg/mL)
- solubility kinetic at 2 h [5]: < 5 µM

SMILES: Cc1noc(-c2nc(C)c3c(c2N)C(=O)N(Cc2ccc(Oc4ccc(F)cc4)cc2)C3=O)n1
- MIC90 [2]: < 0.156 µM
- solubility kinetic at 2 h [5]: 23.8 µM (≈ 10.9 µg/mL)

SMILES: Cc1nnc(-c2nc(C)c3c(c2N)C(=O)N(Cc2ccccc2)C3=O)o1
- remaining at 0.5 h, 0.1 µM [1]: 63%
- IC50 (Vero): > 100 µM
- MIC90 [2]: > 160 µM
- remaining at 0.5 h, 0.1 µM [3]: 57%
- remaining at 0.5 h, 0.1 µM [4]: 50%
- solubility kinetic at 2 h [5]: < 5 µM

SMILES: Cc1nc(C(=O)N(C)C)c(N)c2c1C(=O)N(Cc1ccccc1)C2=O
- remaining at 0.5 h, 0.1 µM [1]: 72%
- IC50 (Vero): > 100 µM
- MIC90 [2]: > 160 µM
- remaining at 0.5 h, 0.1 µM [3]: 47%
- remaining at 0.5 h, 0.1 µM [4]: 51%
- solubility kinetic at 2 h [5]: 172 µM (≈ 58.2 µg/mL)

SMILES: CCOC(=O)c1nc(C)c2c(c1N)C(=O)N(c1ccccc1)C2=O
- MIC90 [2]: > 160 µM
- solubility kinetic at 2 h [5]: 5 µM (≈ 1.63 µg/mL)

SMILES: Cc1noc(-c2nc(C)c3c(c2N)C(=O)N(Cc2ccc(C#N)cc2)C3=O)n1
- MIC90 [2]: > 160 µM
- solubility kinetic at 2 h [5]: < 5 µM

SMILES: Cc1noc(-c2nc(C)c3c(c2N)C(=O)N(Cc2cccc(F)c2)C3=O)n1
- MIC90 [2]: < 0.156 µM
- solubility kinetic at 2 h [5]: < 5 µM

SMILES: Cc1nc(C(=O)NO)c(N)c2c1C(=O)N(Cc1ccccc1)C2=O
- remaining at 0.5 h, 0.1 µM [1]: 80%
- MIC90 [2]: > 160 µM
- remaining at 0.5 h, 0.1 µM [3]: 58%
- remaining at 0.5 h, 0.1 µM [4]: 46%

SMILES: Cc1nc(-c2nc(C(F)(F)F)no2)c(N)c2c1C(=O)N(Cc1ccccc1)C2=O
- remaining at 0.5 h, 0.1 µM [1]: 100%
- IC50 (Vero): > 100 µM
- MIC90 [2]: 20 µM (≈ 8.07 µg/mL)
- remaining at 0.5 h, 0.1 µM [3]: 20%
- remaining at 0.5 h, 0.1 µM [4]: 83%
- solubility kinetic at 2 h [5]: < 5 µM

SMILES: Cc1noc(-c2nc(C)c3c(c2N)C(=O)N(Cc2ccc(CO)cc2)C3=O)n1
- MIC90 [2]: 0.62 µM (≈ 0.235 µg/mL)
- solubility kinetic at 2 h [5]: < 5 µM

SMILES: Cc1noc(-c2nc(C)c3c(c2N)C(=O)N(C(C)c2ccccc2)C3=O)n1 (centres undefined)
- MIC90 [2]: 1.25 µM (≈ 0.454 µg/mL)
- solubility kinetic at 2 h [5]: 10.9 µM (≈ 3.96 µg/mL)

SMILES: Cc1noc(-c2nc(C)c3c(c2N)C(=O)N(Cc2ccc(C(N)=O)cc2)C3=O)n1
- MIC90 [2]: > 160 µM
- solubility kinetic at 2 h [5]: < 5 µM

SMILES: COC(=O)c1nc(C)c2c(c1N)C(O)N(Cc1ccccc1)C2=O (centres undefined)
- remaining at 0.5 h, 0.1 µM [1]: 55%
- IC50 (Vero): > 100 µM
- MIC90 [2]: 2.5 µM (≈ 0.818 µg/mL)
- remaining at 0.5 h, 0.1 µM [3]: 69%
- remaining at 0.5 h, 0.1 µM [4]: 70%
- solubility kinetic at 2 h [5]: 200 µM (≈ 65.5 µg/mL)

SMILES: Cc1noc(-c2nc(C)c3c(c2N)C(=O)N(Cc2ccc(Cl)cc2)C3=O)n1
- MIC90 [2]: 0.62 µM (≈ 0.238 µg/mL)
- solubility kinetic at 2 h [5]: < 5 µM

SMILES: Cc1noc(-c2nc(C)c3c(c2N)C(=O)N(Cc2cccc(C(F)(F)F)c2)C3=O)n1
- MIC90 [2]: < 0.156 µM
- solubility kinetic at 2 h [5]: < 5 µM

SMILES: CO[C@H]1/C=C/O[C@@]2(C)Oc3c(C)c(O)c4c(O)c(c(/C=N/N5CCN(C)CC5)c(O)c4c3C2=O)NC(=O)/C(C)=C\C=C\[C@H](C)[C@H](O)[C@@H](C)[C@@H](O)[C@@H](C)[C@H](OC(C)=O)[C@@H]1C [RIFAMPIN]
- MIC90 [2]: 0.009 µM (≈ 0.00741 µg/mL)

SMILES: CCOC(=O)c1nc(C)c2c(c1N)C(=O)N(Cc1ccccc1)C2O (centres undefined)
- remaining at 0.5 h, 0.1 µM [1]: 99%
- IC50 (Vero): > 100 µM
- MIC90 [2]: 0.144 µM (≈ 0.0492 µg/mL)
- remaining at 0.5 h, 0.1 µM [3]: 89%
- remaining at 0.5 h, 0.1 µM [4]: 81%
- solubility kinetic at 2 h [5]: 41.5 µM (≈ 14.2 µg/mL)

SMILES: Cc1noc(-c2nc(C)c3c(c2N)C(=O)N(Cc2ccc(-n4cccn4)cc2)C3=O)n1
- MIC90 [2]: 40 µM (≈ 16.6 µg/mL)
- solubility kinetic at 2 h [5]: < 5 µM

SMILES: Cc1noc(-c2nc(C)c3c(c2N)C(=O)N(Cc2ccc(SC(F)(F)F)cc2)C3=O)n1
- MIC90 [2]: 1.2 µM (≈ 0.539 µg/mL)
- solubility kinetic at 2 h [5]: < 5 µM

SMILES: COC(=O)c1nc(C)c2c(c1N)C(=O)N(Cc1ccccc1)C2=O
- MIC90 [2]: 0.15 µM (≈ 0.0488 µg/mL)
- solubility kinetic at 2 h [5]: 7.4 µM (≈ 2.41 µg/mL)
